The subject of one experiment is A2780 cells. Put plainly: Ferrostatin rescue experiment. The experiment is classed as cell-based, human. Conditions: Ferrostatin-1 2 μM with EN25 50μM, A2780, 48 hr, Hoechst staining.
The target in the next experiment is T1, pure human GCLM protein (Homo sapiens, UniProt P48507).
T1 sequence (P48507 1-274): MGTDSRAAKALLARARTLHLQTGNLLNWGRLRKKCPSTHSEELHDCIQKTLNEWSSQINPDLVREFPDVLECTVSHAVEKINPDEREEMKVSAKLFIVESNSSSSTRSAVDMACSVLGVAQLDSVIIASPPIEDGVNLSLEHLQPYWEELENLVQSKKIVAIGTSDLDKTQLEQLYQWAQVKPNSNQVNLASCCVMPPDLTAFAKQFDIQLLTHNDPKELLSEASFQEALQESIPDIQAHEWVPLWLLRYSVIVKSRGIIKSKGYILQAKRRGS
The experiment is described as follows: Gel-based ABPP. Type of experiment: binding. Put shortly: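 Pure recombinant human GCLM (0.1 μg in 50 μL PBS) treated for 30 min at 37 °C with alkyne probe (10–100 μM final) or DMSO. In the competition format, protein is first preincubated with test compound for 30 min at 37 °C, then labelled with probe (50 μM final) for 2 h at 37 °C. Rhodamine-azide (1 μM final) appended by CuAAC, then reducing SDS-PAGE and in-gel fluorescence; silver stain confirms loading.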

For experiment [1], the target named is T2, GCL (pure human recombinant GCLC and GCLM) (Homo sapiens, UniProt P48506+P48507).
T2 sequence (P48507 1-274): T1 sequence (P48507 1-274)
T2 sequence (P48506 1-637): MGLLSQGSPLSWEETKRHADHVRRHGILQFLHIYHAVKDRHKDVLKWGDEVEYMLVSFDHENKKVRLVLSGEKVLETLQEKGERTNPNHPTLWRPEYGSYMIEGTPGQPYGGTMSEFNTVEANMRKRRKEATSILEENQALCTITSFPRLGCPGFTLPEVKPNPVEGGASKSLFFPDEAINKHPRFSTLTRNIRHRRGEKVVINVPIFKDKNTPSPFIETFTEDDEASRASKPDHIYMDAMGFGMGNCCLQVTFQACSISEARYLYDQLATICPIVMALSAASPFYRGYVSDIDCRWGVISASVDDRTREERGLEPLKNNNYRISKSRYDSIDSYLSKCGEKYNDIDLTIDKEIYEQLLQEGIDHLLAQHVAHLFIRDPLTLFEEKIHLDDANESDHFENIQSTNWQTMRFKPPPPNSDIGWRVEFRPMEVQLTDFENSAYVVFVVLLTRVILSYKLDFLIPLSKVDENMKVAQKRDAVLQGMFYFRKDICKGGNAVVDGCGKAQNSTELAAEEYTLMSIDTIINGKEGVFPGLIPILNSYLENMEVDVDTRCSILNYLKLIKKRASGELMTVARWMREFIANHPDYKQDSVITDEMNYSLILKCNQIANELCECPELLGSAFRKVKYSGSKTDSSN
Put plainly: GCL functional assay. Type of experiment: biochemical.

Experiment [2] relates to GSH levels in A2780 cells. Put plainly: LC-MS/MS quantification of GSH levels, A2780. Conditions: SRM LC-MS/MS 4hr post treatment. Type of experiment: cell-based, human.
For experiment [3], the system named is GSH levels in RMG-1 cells. The experiment is described as follows: LC-MS/MS quantification of GSH levels, RMG-1. The experiment is classed as cell-based, human. Conditions: SRM LC-MS/MS 4hr post treatment.
Experiment [4] has as its system A2780 ARID1A-negative ovarian cancer cells. The experiment is described as follows: Cell viability by Hoechst staining, A2780. The experiment is classed as cell-based, human. Conditions: Hoechst staining at 24 hr. Put shortly:
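A2780 cells seeded at 6,000/well in 96-well plates and left to adhere overnight, then dosed with test compound or DMSO vehicle for 24 hr. Fixed and stained with 10% formalin plus Hoechst 33342 for 15 min in the dark at room temperature, then washed three times with PBS before fluorescence reading. Expressed as percentage of DMSO control, mean ± sem, n=6 biologically independent replicates.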

Experiment [5] concerns RMG-1 ARID1A-positive ovarian cancer cells. The experiment is described as follows: Cell viability by Hoechst staining, RMG-1. Conditions: Hoechst staining at 24 hr. Type of experiment: cell-based, human.
The test system of experiment [6] is cysteines within proteins in A2780 cells. Put plainly: isoTOP-ABPP cysteine chemoproteomic profiling. Conditions: A2780 cells treated 90 min; IA-alkyne 100 μM. Type of experiment: cell-based, human.
The subject of a further experiment is siGCLM A2780 cells. Put plainly: Cell viability after GCLM knockdown. Conditions: siGCLM vs siControl A2780, 24 hr treatment, Hoechst staining. The experiment is classed as cell-based, human.
The target of experiment [7] is T3, GCLM C114 (pure human GCLM and GCLC) (Homo sapiens, UniProt P48507).
T3 sequence (P48507 1-274): T1 sequence (P48507 1-274)
T3 sequence (P48506 1-637 partner): T2 sequence (P48506 1-637)
Put plainly: LC-MS/MS analysis of EN25 adduct on GCL complex. Type of experiment: binding. Conditions: EN25 50 μM, 30 min at 37°C; tryptic digest LC-MS/MS.

SMILES strings stand for the structures.

For `CCOC(=O)c1ccc(NC2CCCCC2)c(N)c1` [ferrostatin, Ferrostatin-1], the “rescue of EN25-mediated cell viability impairment” value with A2780 cells was “attenuated the cell viability impairments conferred by EN25 treatment”.
For `C#CCOc1ccc(-c2ccc(CNC(=O)c3ccc(CNC(=O)C=C)cc3)cc2)cc1` [EN25-alkyne], on pure human GCLM protein (in-gel fluorescence after CuAAC with rhodamine-azide), the “covalent labeling of GCLM” value is given as “showed covalent labeling of GCLM”. Further, the IC50 in experiment [1] stood at 3.6 µM.
For the molecule `C=CC(=O)NCc1ccc(C(=O)Nc2ccc(Sc3ccc(C)c(C)c3)cc2)cc1` [EN25], the GSH levels entry was “significantly lowered GSH levels in A2780 cancer cells” in [2] and “no changes observed in RMG-1 cells” in experiment [3]. Besides, the cell viability impairment result was “more sensitive A2780 cancer cell line” in experiment [4] and “RMG-1 cancer cells showed resistance to EN25-mediated cell viability impairments” in [5]. In addition, in experiment [6], the “proteome-wide selectivity: potential off-targets” value is “nine potential off-targets of EN25 out of >5000 cysteines”. The “cell viability impairment upon GCLM knockdown” value with siGCLM A2780 cells was “GCLM knockdown with siRNA conferred hypersensitivity to EN25-mediated cell viability impairments”. In addition, the “site of covalent modification on GCL complex” value in experiment [7] is “selective and covalent EN25 modification of C114 on GCLM”. In addition, the “competition of EN25-alkyne labeling of GCLM” value on pure human GCLM protein (pre-incubation 30 min at 37°C, then EN25-alkyne 50 μM for 2 h) was “dose-responsive competition of this labeling by EN25”. The IC50 in experiment [1] stood at 16 µM.

The values are drawn from PMC10739677 (Chembiochem : a European journal of chemical biology, 2023).
